According to ChEMBL document CHEMBL5036324 (J Med Chem, 2021):
Calls of active or inactive are those of the source. No cut-off for these calls is given here.

Experiments:
[1] = molecular target: T1, TLR7 and TLR8 (Homo sapiens) (UniProt Q9NYK1+Q9NR97); test: Agonist activity at human TLR7/8 expressed in human PBMC cells assessed as induction of TNFalpha production by measuring concentration required to induce maximal response incubated for 12 hrs by multiplexed immunoassay; assay type: cell-based; settings: filed as agonist
Method in brief: (§1)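 Healthy-volunteer PBMCs from a single donor were isolated by Ficoll−Hypaque gradient and plated at 2.0 × 10⁶ cells/mL. They were stimulated for 12 h with escalating compound concentrations. Supernatants were assayed in duplicate on a 41-analyte magnetic bead cytokine/chemokine panel read by Luminex. EC_max is the concentration giving maximal cytokine induction.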

[2] = molecular target: T1, TLR7 and TLR8 (Homo sapiens); test: Agonist activity at human TLR7/8 expressed in human PBMC cells assessed as induction of IL-1beta production by measuring concentration required to induce maximal response incubated for 12 hrs by multiplexed immunoassay; assay type: cell-based; settings: filed as agonist; method in brief: as §1
[3] = molecular target: T1, TLR7 and TLR8 (Homo sapiens); test: Agonist activity at human TLR7/8 expressed in human PBMC cells assessed as induction of IL-6 production by measuring concentration required to induce maximal response incubated for 12 hrs by multiplexed immunoassay; assay type: cell-based; settings: filed as agonist; method in brief: as §1
[4] = molecular target: T1, TLR7 and TLR8 (Homo sapiens); test: Agonist activity at human TLR7/8 expressed in human PBMC cells assessed as induction of IL-8 production by measuring concentration required to induce maximal response incubated for 12 hrs by multiplexed immunoassay; assay type: cell-based; settings: filed as agonist; method in brief: as §1
[5] = molecular target: T1, TLR7 and TLR8 (Homo sapiens); test: Agonist activity at human TLR7/8 expressed in human PBMC cells assessed as induction of IL-10 production by measuring concentration required to induce maximal response incubated for 12 hrs by multiplexed immunoassay; assay type: cell-based; settings: filed as agonist; method in brief: as §1
[6] = molecular target: T1, TLR7 and TLR8 (Homo sapiens); test: Agonist activity at human TLR7/8 expressed in human PBMC cells assessed as induction of INF-gamma production by measuring concentration required to induce maximal response incubated for 12 hrs by multiplexed immunoassay; assay type: cell-based; settings: filed as agonist; method in brief: as §1
[7] = molecular target: T1, TLR7 and TLR8 (Homo sapiens); test: Agonist activity at human TLR7/8 expressed in human PBMC cells assessed as induction of MIP-1alpha production by measuring concentration required to induce maximal response incubated for 12 hrs by multiplexed immunoassay; assay type: cell-based; settings: filed as agonist; method in brief: as §1
[8] = molecular target: T1, TLR7 and TLR8 (Homo sapiens); test: Agonist activity at human TLR7/8 expressed in human PBMC cells assessed as induction of IP-10 production by measuring concentration required to induce maximal response incubated for 12 hrs by multiplexed immunoassay; assay type: cell-based; settings: filed as agonist; method in brief: as §1
[9] = molecular target: T1, TLR7 and TLR8 (Homo sapiens); test: Agonist activity at human TLR7/8 expressed in human PBMC cells assessed as induction of IL-12p40 production by measuring concentration required to induce maximal response incubated for 12 hrs by multiplexed immunoassay; assay type: cell-based; settings: filed as agonist; method in brief: as §1
[10] = molecular target: T1, TLR7 and TLR8 (Homo sapiens); test: Agonist activity at human TLR7/8 expressed in human PBMC cells assessed as induction of VEGF secretion incubated for 12 hrs by multiplexed immunoassay; assay type: cell-based; settings: filed as agonist; method in brief: as §1
[11] = test system: CT26; test: Antitumor activity against mouse CT26 cells implanted in BALB/c mouse assessed as tumor growth delay at 25 ug, ip administered once per week and measured every 3 days for 23 days; assay type: functional, organism-based; settings: dose 25.0 µg, time 23.0 day
Method in brief: (§2)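 Subcutaneous CT26 tumours were grown in BALB/c mice, with cells cultured in DMEM/10% FBS. At a mean tumour size of 100 mm³, mice were randomised (n = 5/group). Agonist was given ip once weekly; anti-PD-1 or IgG isotype was given ip at 200 μg twice weekly. Tumour volume (V = 1/2ab²) was measured every 3 days. Mice were euthanised at 2000 mm³.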

[12] = test system: CT26; test: Antitumor activity against mouse CT26 cells implanted in BALB/c mouse assessed as reduction in tumor volume at 25 ug, ip administered once a week in presence of anti-PD-1 antibodies and measured every 3 days for 23 days; assay type: functional, organism-based; settings: dose 25.0 µg, time 23.0 day; method in brief: as §2
[13] = Toxicity in BALB/c mouse implanted with mouse CT26 cells assessed as decrease in body weight at 25 ug, ip administered once a week for 23 days; assay type: organism-based; settings: in vivo, 552 h, dose 25 µg, time 23 day
Method in brief: (§3)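 CT26 subcutaneous tumor-bearing BALB/c mice (n = 5) were treated from 100 mm³ tumor volume. TLR7/8 agonist was given ip once weekly, alone or with anti-PD-1 antibody (200 μg ip, twice weekly). Body weight was tracked over the treatment period and reported as mean ± SEM.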

[14] = Toxicity in BALB/c mouse implanted with mouse CT26 cells assessed as decrease in body weight at 25 ug, ip administered once a week in presence of anti-PD-1 antibodies for 23 days; assay type: organism-based; settings: in vivo, 552 h, dose 25 µg, time 23 day; method in brief: as §3
[15] = test system: CT26; test: Antitumor immunity against mouse CT26 cells implanted in BALB/c mouse assessed as increase in infiltration of CD4+ TH1 cells at 25 ug, ip administered once a week for 23 days by flow cytometry analysis; assay type: functional, organism-based; settings: dose 25.0 µg, time 23.0 day
Method in brief: (§4)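 CT26-bearing BALB/c mice (n = 5) were treated ip once weekly with agonist, alone or with anti-PD-1 (200 μg, twice weekly). Tumours were harvested 23 days after implantation, enzymatically and mechanically dissociated into single cells, and stained for surface markers plus intracellular FoxP3 after fixation/permeabilisation. Cells were gated within CD45⁺ for CD11c⁺ DCs, CD11b⁺F4/80⁺MHCII⁺ (M1), CD206⁺ (M2), CD3/CD4/CD8, and CD4⁺CD25⁺FoxP3⁺ Treg, then analysed by flow cytometry.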

[16] = test system: CT26; test: Antitumor immunity against mouse CT26 cells implanted in BALB/c mouse assessed as increase in infiltration of CD8+ T cytotoxic lymphocytes at 25 ug, ip administered once a week for 23 days by flow cytometry analysis; assay type: functional, organism-based; settings: dose 25.0 µg, time 23.0 day; method in brief: as §4
[17] = test system: CT26; test: Antitumor immunity against mouse CT26 cells implanted in BALB/c mouse assessed as increase in infiltration of CD4+ TH1 cells at 25 ug, ip administered once a week with anti-PD-1 antibody for 23 days by flow cytometry analysis; assay type: functional, organism-based; settings: dose 25.0 µg, time 23.0 day; method in brief: as §4
[18] = test system: CT26; test: Antitumor immunity against mouse CT26 cells implanted in BALB/c mouse assessed as increase in infiltration of CD8+ T cytotoxic lymphocytes at 25 ug, ip administered once a week with anti-PD-1 antibody for 23 days by flow cytometry analysis; assay type: functional, organism-based; settings: dose 25.0 µg, time 23.0 day; method in brief: as §4
[19] = Acute toxicity in BALB/c mouse assessed as mortality at 120 mg/kg, ip administered as single dose; assay type: organism-based; settings: in vivo
[20] = Acute toxicity in BALB/c mouse assessed as body weight loss at 60 mg/kg, ip administered as single dose relative to control; assay type: organism-based; settings: in vivo
[21] = Acute toxicity in BALB/c mouse assessed as white discharge from eyes at 15 to 80 mg/kg, ip administered as single dose; assay type: organism-based; settings: in vivo, dose 15-80 mg/kg
[22] = Acute toxicity in BALB/c mouse assessed as mild diarrhea at 15 to 80 mg/kg, ip administered as single dose; assay type: organism-based; settings: in vivo, dose 15-80 mg/kg
[23] = Acute toxicity in BALB/c mouse assessed as maximum tolerated dose; settings: in vivo
[24] = Acute toxicity in BALB/c mouse assessed as decrease in locomotor activity at 15 to 80 mg/kg, ip administered as single dose; assay type: organism-based; settings: in vivo, dose 15-80 mg/kg
[25] = Subacute toxicity in BALB/c mouse assessed as body weight loss at 1.12 g, ip administered as single dose; assay type: organism-based; settings: in vivo
Method in brief: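 Subacute study in BALB/c mice, with treated and control groups. Body weight was recorded every day. Spleens were weighed and photographed, and tissues were examined by H&E staining.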

[26] = Subacute toxicity in BALB/c mouse assessed as splenomegaly at 15 mg/kg, ip administered as single dose; assay type: organism-based; settings: in vivo
Method in brief: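 Subacute toxicity study in BALB/c mice given ip TLR7/8 agonist. Spleens from treated and control groups were weighed and photographed. Body weight was recorded every day.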

[27] = molecular target: T1, TLR7 and TLR8 (Homo sapiens); test: Agonist activity at human TLR7/8 expressed in human PBMC cells assessed as induction of MCP-1 production by measuring concentration required to induce maximal response incubated for 12 hrs by multiplexed immunoassay; assay type: cell-based; settings: filed as agonist; method in brief: as §1
[28] = molecular target: T1, TLR7 and TLR8 (Homo sapiens); test: Agonist activity at human TLR7/8 expressed in human PBMC cells assessed as induction of G-CSF production by measuring concentration required to induce maximal response incubated for 12 hrs by multiplexed immunoassay; assay type: cell-based; settings: filed as agonist; method in brief: as §1
[29] = test system: CT26; test: Antitumor immunity against mouse CT26 cells implanted in BALB/c mouse assessed as increase in Teff/Treg ratio at 25 ug, ip administered once a week for 23 days by flow cytometry analysis; assay type: functional, organism-based; settings: dose 25.0 µg, time 23.0 day; method in brief: as §4
[30] = test system: CT26; test: Antitumor immunity against mouse CT26 cells implanted in BALB/c mouse assessed as increase in Teff/Treg ratio at 25 ug, ip administered once a week with anti-PD-1 antibody for 23 days by flow cytometry analysis; assay type: functional, organism-based; settings: dose 25.0 µg, time 23.0 day; method in brief: as §4
[31] = Acute toxicity in BALB/c mouse assessed as body weight regain at 60 mg/kg, ip administered as single dose measured after 3 days; assay type: organism-based; settings: in vivo, 72 h, time 3 day
[32] = Acute toxicity in BALB/c mouse assessed as decrease in locomotor activity at 15 to 80 mg/kg, ip administered as single dose measured after 24 hrs; assay type: organism-based; settings: in vivo, dose 15-80 mg/kg
[33] = Acute toxicity in BALB/c mouse assessed as mild diarrhea at 15 to 80 mg/kg, ip administered as single dose measured after 24 hrs; assay type: organism-based; settings: in vivo, dose 15-80 mg/kg
[34] = Acute toxicity in BALB/c mouse assessed as white discharge from eyes at 15 to 80 mg/kg, ip administered as single dose measured after 24 hrs; assay type: organism-based; settings: in vivo, dose 15-80 mg/kg

## CCOCc1nc2c(N)nc3ccccc3c2n1CC(C)(C)O [RESIQUIMOD]
[1]
  ECmax: 2 µg/mL
[2]
  ECmax: 2 µg/mL
[3]
  ECmax: 2 µg/mL
[4]
  ECmax: 2 µg/mL
[5]
  ECmax: 2 µg/mL
[6]
  ECmax: 2 µg/mL
[7]
  ECmax: 2 µg/mL
[8]
  ECmax: 2 µg/mL
[9]
  ECmax: 2 µg/mL
[10]
  Activity: Active
[11]
  Activity: Active
[12]
  Activity: Active
[13]
  Activity: Non-Toxic
[14]
  Activity: Non-Toxic
[15]
  Activity: Active
[16]
  Activity: Active
[17]
  Activity: Active
[18]
  Activity: Active
[19]
  Activity: Toxic
[20]
  Activity: 8.7%
[21]
  Activity: Toxic
[22]
  Activity: Toxic
[23]
  MTD: 80 mg/kg
[24]
  Activity: Toxic
[25]
  Activity: Toxic
[26]
  Activity: Toxic
[27]
  ECmax: 2 µg/mL
[28]
  ECmax: 2 µg/mL
[29]
  Activity: Active
[30]
  Activity: Active
[31]
  Activity: Non-Toxic
[32]
  Activity: Non-Toxic
[33]
  Activity: Non-Toxic
[34]
  Activity: Non-Toxic
